Measurements taken from ChEMBL document CHEMBL1125331, “6-Hydroxy-3-n-propyl-2,3,4,5-tetrahydro-1H-3-benzazepine and analogs: new centrally acting 5-HT1A receptor agonists” (J Med Chem, 1992).

What was measured:
[1] = molecular target: T1, 5-hydroxytryptamine receptor 1A (Rattus norvegicus, UniProt P19327); experiment: Inhibitory activity against 5-hydroxytryptamine 1A receptor in rats, using [3H]8-OH-DPAT as radioligand
T1 sequence (P19327 whole entry): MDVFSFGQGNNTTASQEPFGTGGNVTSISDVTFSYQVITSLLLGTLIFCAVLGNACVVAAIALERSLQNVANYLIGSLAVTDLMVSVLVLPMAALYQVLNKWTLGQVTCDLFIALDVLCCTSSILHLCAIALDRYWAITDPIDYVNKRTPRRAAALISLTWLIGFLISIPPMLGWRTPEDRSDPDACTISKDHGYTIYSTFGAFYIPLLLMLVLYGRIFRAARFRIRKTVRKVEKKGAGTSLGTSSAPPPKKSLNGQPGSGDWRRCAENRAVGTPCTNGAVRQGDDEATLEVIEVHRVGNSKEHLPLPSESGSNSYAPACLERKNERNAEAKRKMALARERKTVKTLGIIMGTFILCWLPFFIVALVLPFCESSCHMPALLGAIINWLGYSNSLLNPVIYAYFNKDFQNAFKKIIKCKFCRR
Method in brief: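 Rat whole-brain membranes (minus brainstem and cerebellum) in 50 mM Tris pH 8.0 with 120 mM NaCl, 4 mM CaCl2, 4 mM MgCl2 and 10 μM pargyline. Rapid filtration, then scintillation counting. Nonspecific binding defined with 10 μM 5-HT. IC50 by semi-log plot and linear regression.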

D(2) dopamine receptor = D(2) dopamine receptor (Rattus norvegicus, UniProt P61169); experiment: Inhibitory activity against Dopamine receptor D2 in rats using [3H]spiperone as radioligand
D(2) dopamine receptor, sequence (P61169 whole entry): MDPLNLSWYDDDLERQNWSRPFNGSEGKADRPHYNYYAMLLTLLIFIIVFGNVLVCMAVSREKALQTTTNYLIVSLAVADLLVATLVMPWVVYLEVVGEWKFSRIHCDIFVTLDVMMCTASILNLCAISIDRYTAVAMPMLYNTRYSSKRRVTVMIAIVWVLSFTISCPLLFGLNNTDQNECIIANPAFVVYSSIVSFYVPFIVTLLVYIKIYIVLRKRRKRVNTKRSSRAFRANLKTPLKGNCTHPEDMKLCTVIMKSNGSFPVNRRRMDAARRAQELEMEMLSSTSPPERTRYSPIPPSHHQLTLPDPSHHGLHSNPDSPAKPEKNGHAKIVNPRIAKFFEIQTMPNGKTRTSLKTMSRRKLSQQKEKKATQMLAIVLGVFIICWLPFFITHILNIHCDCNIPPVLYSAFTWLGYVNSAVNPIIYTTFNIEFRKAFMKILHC
Method in brief: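 Rat striatal membranes in 50 mM potassium phosphate buffer pH 7.4 were incubated with 0.5 nM [3H]spiperone for 10 min at 37 °C. Specific binding was defined with 10 μM 6,7-ADTN.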

Rattus norvegicus [2] = experiment: Effect evaluated in vivo on 5-HTP accumulation in limbic system at a dose 3.1 umol/kg (s.c.); assay type: functional
Method in brief: (§1)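 Male Sprague-Dawley rats (200–300 g) were pretreated with reserpine 5 mg/kg sc 18 h before. Test compound was given sc at 5 mL/kg in neutral solution. 5-HT synthesis rate was indexed by […] 5-HTP accumulation after decarboxylase inhibition with NSD 1015, measured by HPLC-electrochemical detection. Dose-response used 4–6 dose levels, n = 4.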

Rattus norvegicus [3] = experiment: Effect evaluated in vivo on 5-HTP accumulation in limbic system at a dose 50 umol/kg (s.c.); assay type: functional; method in brief: as §1
Rattus norvegicus [4] = experiment: Effect evaluated in vivo on 5-HTP accumulation in NE-rich hemispheres at a 0.80 dose uM/kg(sc); assay type: functional
Method in brief: (§2)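 Male Sprague-Dawley rats (200–300 g) were pretreated with reserpine 5 mg/kg sc 18 h beforehand. Test drug was given at neutral pH, 5 mL/kg. Aromatic amino acid decarboxylase was blocked with NSD 1015. 5-HTP in the dissected brain region was assayed by HPLC with electrochemical detection.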

Rattus norvegicus [5] = experiment: Effect evaluated in vivo on 5-HTP accumulation in corpus striatum at a dose 12.5 umol/kg (s.c.); assay type: functional; method in brief: as §2
Rattus norvegicus [6] = experiment: Effect evaluated in vivo on 5-HTP accumulation in corpus striatum at a dose 3.1 umol/kg (s.c.); assay type: functional; method in brief: as §2
Rattus norvegicus [7] = experiment: Effect evaluated in vivo on 5-HTP accumulation in limbic system after subcutaneous administration; assay type: functional; conditions: sc; method in brief: as §2
Rattus norvegicus [8] = experiment: Effect evaluated in vivo on 5-HTP accumulation in corpus striatum at a dose 50 umol/kg (s.c.); assay type: functional; method in brief: as §2
Rattus norvegicus [9] = experiment: Effect evaluated in vivo on 5-HTP accumulation in limbic system at a dose 0.80 umol/kg (s.c.); assay type: functional; method in brief: as §1
Rattus norvegicus [10] = experiment: Effect evaluated in vivo on 5-HTP accumulation in limbic system at a dose 12.5 umol/kg (s.c.); assay type: functional; method in brief: as §1
Rattus norvegicus [11] = experiment: Effect evaluated in vivo on 5-HTP accumulation in NE-rich hemispheres after subcutaneous administration; assay type: functional; conditions: sc; method in brief: as §2
Rattus norvegicus [12] = experiment: Effect evaluated in vivo on 5-HTP accumulation in NE-rich hemispheres at a 12.5 dose uM/kg(sc); assay type: functional; method in brief: as §2
Rattus norvegicus [13] = experiment: Effect evaluated in vivo on 5-HTP accumulation in NE-rich hemispheres at a 50 dose uM/kg(sc); assay type: functional; method in brief: as §2
Rattus norvegicus [14] = experiment: Effect evaluated in vivo on 5-HTP accumulation in corpus striatum after subcutaneous administration; assay type: functional; method in brief: as §2
Rattus norvegicus [15] = experiment: Effect evaluated in vivo on 5-HTP accumulation in corpus striatum at a dose 0.80 umol/kg (s.c.); assay type: functional; method in brief: as §2
Rattus norvegicus [16] = experiment: The compound was tested in vivo for locomotor activity in rats at 0.2 umol/kg after subcutaneous administration
Rattus norvegicus [17] = experiment: Effect evaluated in vivo on 5-HTP accumulation in NE-rich hemispheres at a 0.20 dose uM/kg(sc); assay type: functional; method in brief: as §2
Rattus norvegicus [18] = experiment: Effect evaluated in vivo on 5-HTP accumulation in NE-rich hemispheres at a 0.78 dose uM/kg(sc); assay type: functional; method in brief: as §2
Rattus norvegicus [19] = experiment: Effect evaluated in vivo on 5-HTP accumulation in limbic system at a dose 0.20 umol/kg (s.c.); assay type: functional; method in brief: as §2
Rattus norvegicus [20] = experiment: Effect evaluated in vivo on 5-HTP accumulation in limbic system at a dose 0.78 umol/kg (s.c.); assay type: functional; method in brief: as §2
Rattus norvegicus [21] = experiment: Effect evaluated in vivo on 5-HTP accumulation in NE-rich hemispheres at a 3.1 dose uM/kg(sc); assay type: functional; method in brief: as §2
Rattus norvegicus [22] = experiment: Effect evaluated in vivo on 5-HTP accumulation in corpus striatum at a dose 0.20 umol/kg (s.c.); assay type: functional; method in brief: as §2
Rattus norvegicus [23] = experiment: Effect evaluated in vivo on 5-HTP accumulation in corpus striatum at a dose 0.78 umol/kg (s.c.); assay type: functional; method in brief: as §2
Rattus norvegicus [24] = experiment: Effect evaluated in vivo on 5-HTP accumulation in limbic system at a dose uM/kg(sc); assay type: functional; method in brief: as §1
Rattus norvegicus [25] = experiment: Effect evaluated in vivo on 5-HTP accumulation in corpus striatum at a dose uM/kg(sc); assay type: functional; method in brief: as §2
Rattus norvegicus [26] = experiment: Effect evaluated in vivo on 5-HTP accumulation in NE-rich hemispheres at a dose uM/kg(sc); assay type: functional; method in brief: as §2
Rattus norvegicus [27] = experiment: The compound was tested in vivo for locomotor activity in rats at 50 umol/kg after subcutaneous administration; assay type: functional
Method in brief: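 Male Sprague-Dawley rats received reserpine 5 mg/kg sc in the neck 18 h before testing. Test compound was given sc in the neck (n = 4). Rats were placed singly in photocell motility meters immediately after dosing, and counts were accumulated over 30 min (tests 9 a.m.–1 p.m.). Gross behaviour, including 5-HT syndrome, was observed throughout.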

Rattus norvegicus [28] = experiment: Effect evaluated in vivo on 5-HTP accumulation in corpus striatum at ED50 umol/kg after subcutaneous administration; assay type: functional; conditions: sc; method in brief: as §2
Rattus norvegicus [29] = experiment: Effect evaluated in vivo on 5-HTP accumulation in NE-rich hemispheres at ED50 umol/kg after subcutaneous administration; assay type: functional; conditions: sc; method in brief: as §2

Row | SMILES | IC50 [1] [nM] | IC50 (D(2) dopamine receptor) [nM] | Control (Rattus norvegicus [2]) [%] | Control (Rattus norvegicus [3]) [%] | Control (Rattus norvegicus [5]) [%] | Control (Rattus norvegicus [6]) [%] | ED50 (Rattus norvegicus [7]) [µmol/kg] | Control (Rattus norvegicus [8]) [%] | Control (Rattus norvegicus [10]) [%] | Control (Rattus norvegicus [12]) [%] | Control (Rattus norvegicus [13]) [%] | Locomotor activity (Rattus norvegicus [16]) | Control (Rattus norvegicus [21]) [%] | further results
1 | CCN1CCc2cccc(O)c2CC1 | 630 | 14000 | 89 | 46 | 56 | 96 | 5 | 54 | 48 | 49 | 48 | 31 |  | Control (Rattus norvegicus [4]): 108 µM/kg; Control (Rattus norvegicus [9]): 99%; ED50 (Rattus norvegicus [11]): 6 µmol/kg; ED50 (Rattus norvegicus [14]; sc): 6.5 µmol/kg; Control (Rattus norvegicus [15]): 100%
2 | CCCCN1CCc2ccc(O)cc2CC1 |  |  |  | 119 |  |  |  | 106 |  |  | 114 |  |  | 
3 | COc1cccc2c1CCN(C)CC2 | 480 | 2300 | 108 | 67 | 74 | 89 |  | 72 | 86 | 76 | 80 | 8 | 93 | Control (Rattus norvegicus [17]): 126%; Control (Rattus norvegicus [18]): 81%; Control (Rattus norvegicus [19]): 110%; Control (Rattus norvegicus [20]): 93%; Control (Rattus norvegicus [22]): 98%; Control (Rattus norvegicus [23]): 97%
4 | CCCCN1CCc2cccc(O)c2CC1 | 420 | 12000 |  |  |  |  |  |  |  |  |  |  |  | Control (Rattus norvegicus [24]): 84%; Control (Rattus norvegicus [25]): 111%; Control (Rattus norvegicus [26]): 108%; Locomotor activity (Rattus norvegicus [27]): 19
5 | CN1CCc2cccc(O)c2CC1 |  |  | 106 | 57 |  | 104 | 10 | 54 | 72 | 73 | 58 | 6 | 96 | ED50 (Rattus norvegicus [28]): 11 µmol/kg; ED50 (Rattus norvegicus [29]): 12 µmol/kg; Control (Rattus norvegicus [14]): 70%
